From ChEMBL document CHEMBL3853270, “Influence of Birch Bark Triterpenes on Keratinocytes and Fibroblasts from Diabetic and Nondiabetic Donors” (2016)
Activity calls are given as the source filed them.

How the values were obtained:
Fibroblast [1] = assay: Induction of shape change of actin cytoskeleton in human diabetic primary fibroblasts at 10 nM after 2 hrs by rhodamine phalloidin-staining based fluorescence microscopic analysis; format: functional
Fibroblast [2] = assay: Induction of shape change of actin cytoskeleton in human non-diabetic primary fibroblasts at 10 nM after 2 hrs by rhodamine phalloidin-staining based fluorescence microscopic analysis; format: functional
[3] = molecular target: Cell division control protein 42 homolog (Homo sapiens) (UniProt P60953); assay: Activation of Cdc42 in human diabetic primary keratinocytes at 10 nM after 20 mins by immunoblot method
Outline: (§1)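 Keratinocytes from a diabetic adult donor; incubation 3 h for RhoA, 20 min for Cdc42 and Rac1. Lysates made in glycerol/Tris pH 7.4/NaCl/NP-40/MgCl2/PMSF buffer, spun at 4 °C. Active GTP-bound form pulled down on glutathione-sepharose with GST-Rhotekin (RhoA) or GST-PAK (Cdc42, Rac1) for 1 h at 4 °C. Total and pulled-down protein read by immunoblot with ECL; n = 3.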

Fibroblast [4] = assay: Effect on actin cytoskeleton in human non-diabetic primary fibroblasts assessed as formation of thin elongated cellular body at 10 nM after 2 hrs by rhodamine phalloidin-staining based fluorescence microscopic analysis; format: functional
Outline: (§2)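 Subconfluent cells on glass coverslips, collagen type I coated for fibroblasts; keratinocytes starved 2 days before stimulation. Exposure 2 h, then rhodamine-phalloidin staining (1:25 in PBS) and fluorescence microscopy. Controls were DMSO as solvent and PDGF (fibroblasts) or CNF1 (keratinocytes). Where used, p38-MAPK inhibitor LN 950 (100 nM) was added 30 min beforehand.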

[5] = molecular target: Transforming protein RhoA (Homo sapiens) (UniProt P61586); assay: Activation of RhoA in human diabetic primary keratinocytes at 10 nM after 3 hrs by immunoblot method; outline: as §1
[6] = molecular target: Ras-related C3 botulinum toxin substrate 1 (Homo sapiens) (UniProt P63000); assay: Activation of Rac1 in human diabetic primary keratinocytes at 10 nM after 20 mins by immunoblot method
Outline: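 Primary keratinocytes from a diabetic adult donor (NHK-d), exposed 20 min. Lysed in glycerol/Tris pH 7.4/NaCl/NP-40/MgCl2/PMSF buffer and cleared at 4 °C. Supernatant incubated 1 h at 4 °C with glutathione-sepharose beads carrying GST-PAK to pull down active GTP-bound Rac1. Blotted on a 13% gel, probed with anti-Rac1 (1:2.000) and detected by ECL; total Rac1 also measured. CNF1 (2 nM) positive control, n = 3.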

Keratinocyte = assay: Effect on actin cytoskeleton in human diabetic primary keratinocytes assessed as formation of cellular protrusions at 10 nM after 2 hrs by rhodamine phalloidin-staining based fluorescence microscopic analysis; format: functional; outline: as §2
Fibroblast [7] = assay: Effect on actin cytoskeleton in human non-diabetic primary fibroblasts assessed as formation of thin elongated cellular body at 10 nM after 2 hrs in presence of p-38 MAPK inhibitor LN 950 by rhodamine phalloidin-staining based fluorescence microscopic analysis; format: functional; outline: as §2
Fibroblast [8] = assay: Effect on actin cytoskeleton in human diabetic primary fibroblasts assessed as formation of thin elongated cellular body at 10 nM after 2 hrs by rhodamine phalloidin-staining based fluorescence microscopic analysis; format: functional; outline: as §2

Measured: Activity

Sequence of Cell division control protein 42 homolog (Homo sapiens) (P60953 whole entry, looked up): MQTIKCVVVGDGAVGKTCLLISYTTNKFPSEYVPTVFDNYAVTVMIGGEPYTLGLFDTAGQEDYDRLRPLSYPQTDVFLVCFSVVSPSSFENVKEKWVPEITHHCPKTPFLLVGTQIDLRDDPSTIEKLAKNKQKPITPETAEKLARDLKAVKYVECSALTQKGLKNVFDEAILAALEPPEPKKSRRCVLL
Sequence of Transforming protein RhoA (Homo sapiens) (P61586 whole entry): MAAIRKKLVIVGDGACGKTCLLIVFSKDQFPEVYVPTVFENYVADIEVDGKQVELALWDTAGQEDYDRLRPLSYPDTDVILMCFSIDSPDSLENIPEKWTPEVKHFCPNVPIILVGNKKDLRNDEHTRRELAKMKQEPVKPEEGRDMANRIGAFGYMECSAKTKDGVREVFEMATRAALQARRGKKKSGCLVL

C=C(C)[C@@H]1CC[C@]2(C(=O)O)CC[C@]3(C)[C@H](CC[C@@H]4[C@@]5(C)CC[C@H](O)C(C)(C)[C@@H]5CC[C@]43C)[C@@H]12
active: Fibroblast [1] | Fibroblast [2]

C=C(C)[C@@H]1CC[C@]2(C)CC[C@]3(C)[C@H](CC[C@@H]4[C@@]5(C)CC[C@H](O)C(C)(C)[C@@H]5CC[C@]43C)[C@@H]12
not listed: Fibroblast [1] | Fibroblast [2]
active: all other assays above
